Calls of active or inactive are those of the source. Non-standard residues stand in square brackets, D forms with d. Residues, ends and D or L forms follow the SMILES beside them. Dmt = Cc1cc(O)cc(C)c1C[C@H](N)C(=O)O; dCit = NC(=O)NCCC[C@@H](N)C(=O)O; NMeNle = CCCC[C@H](NC)C(=O)O; Nle = CCCC[C@H](N)C(=O)O
Assays:
[1] = system: Serum; test: Biodistribution in ICR-CD1 mouse serum at 30000 cpm/uL, iv after 15 mins; format: ADME, organism-based; details: in vivo, 0.25 h
Summary of the method: (§1)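 After intravenous 125I-peptide, kidneys, liver and other organs collected immediately after brain dissection, weighed and gamma-counted. Serum obtained by centrifugation at 10 000 × g for 15 min. Results expressed as % of injected dose per g tissue, normalized to body weight.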

[2] = system: Brain; test: Blood brain barrier transport in ICR-CD1 mouse brain assessed as brain efflux rate coefficient at 30000 cpm/uL, iv; format: ADME, organism-based; details: in vivo
[3] = molecular target: Mu-type opioid receptor (Cavia porcellus, UniProt P97266); test: (§2) Agonist activity at mu opioid receptor in guinea pig ileum; format: functional, tissue-based
Summary of the method: (§3)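 Isolated tissue bioassays: mouse vas deferens and guinea pig ileum preparations. A [Leu5]enkephalin dose-response curve was run as standard on each preparation, and test IC50 values were normalized against it.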

[4] = molecular target: Delta-type opioid receptor (Rattus norvegicus, UniProt P33533); test: Displacement of [3H]DSLET from delta opioid receptor in rat brain membranes after 2 hrs; format: cell membranes
[5] = molecular target: Mu-type opioid receptor (Rattus norvegicus, UniProt P33535); test: Displacement of [3H]DAMGO from mu opioid receptor in rat brain membranes after 2 hrs; format: cell membranes
[6] = Metabolic stability in mouse brain assessed as compound recovery after 2 hrs; format: ADME, tissue-based; details: read-out: Stability
Summary of the method: (§4)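 100 µg unlabelled peptide in Krebs-Henseleit buffer pH 7.4 incubated at 37 °C with shaking, in 250 µl mouse plasma or brain homogenate (150 µg protein). Aliquots quenched with TFA, heated 5 min at 95 °C, then centrifuged. Supernatants analysed by UPLC or HPLC (210 nm); recovery measured after 2 h.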

[7] = system: Mus musculus; test: Antinociceptive activity in CD1 mouse assessed as thermal-stimulus induced tail flick latency at 1 umol/kg, ip up to 120 mins; format: functional, organism-based
[8] = system: Brain; test: Blood brain barrier transport in ICR-CD1 mouse brain assessed as unidirectional initial influx rate at 30000 cpm/uL, iv; format: ADME, organism-based; details: in vivo
[9] = system: Mus musculus; test: Antinociceptive activity in sc dosed CD1 mouse assessed as thermal-stimulus induced tail flick latency after 1 hr relative to morphine; format: functional
Summary of the method: (§5)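 Male CD-1 mice (25–35 g) dosed s.c. at 10 µl/g. Radiant-heat tail-flick latency measured with a 10 s cut-off and expressed as %MPE. At least three doses, 5–6 mice per dose.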

[10] = system: Mus musculus; test: Antinociceptive activity in sc dosed CD1 mouse assessed as thermal-stimulus induced tail flick latency after 2 to 3 hrs; format: functional, organism-based; summary of the method: as §5
[11] = system: Liver; test: Biodistribution in ICR-CD1 mouse liver at 30000 cpm/uL, iv; format: ADME, organism-based; details: in vivo; summary of the method: as §1
[12] = molecular target: Kappa-type opioid receptor (Cavia porcellus, UniProt P41144); test: Displacement of [3H]U69,593 from kappa opioid receptor in guinea pig ileum membranes after 2 hrs; format: cell membranes, Membrane
[13] = molecular target: Delta-type opioid receptor (Mus musculus, UniProt P32300); test: (§6) Agonist activity at delta opioid receptor in mouse vas deferens; format: functional, tissue-based; summary of the method: as §3
[14] = system: Kidney; test: Biodistribution in ICR-CD1 mouse kidney at 30000 cpm/uL, iv; format: ADME, organism-based; details: in vivo; summary of the method: as §1
[15] = system: Mus musculus; test: Antinociceptive activity in CD1 mouse assessed as thermal-stimulus induced tail flick latency at 1 umol/kg, ip after 45 mins; format: functional, organism-based
[16] = system: Mus musculus; test: Antinociceptive activity in sc dosed CD1 mouse assessed as thermal-stimulus induced tail flick latency after 1 hr; format: functional; summary of the method: as §5
[17] = system: Mus musculus; test: Antinociceptive activity in CD1 mouse assessed as thermal-stimulus induced tail flick latency at 1 umol/kg, ip after 60 mins; format: functional, organism-based
[18] = system: Mus musculus; test: Antinociceptive activity in CD1 mouse assessed as AUC of thermal-stimulus induced tail flick latency assessed per min at 1 umol/kg, ip up to 120 mins; format: functional
[19] = Metabolic stability in mouse plasma assessed as compound recovery after 2 hrs; format: ADME, cell-free; details: read-out: Stability; summary of the method: as §4
[20] = molecular target: Mu-type opioid receptor (Cavia porcellus) (UniProt P97266); test: as §2; format: functional, tissue-based; summary of the method: as §3
[21] = Half life in sheep blood; format: ADME, cell-free, Ovis aries, Plasma
[22] = system: Mus musculus; test: Antinociceptive activity in sc dosed CD1 mouse assessed as thermal-stimulus induced tail flick latency after 6 to 7 hrs; format: functional, organism-based; summary of the method: as §5
[23] = system: Mus musculus; test: Antinociceptive activity in sc dosed CD1 mouse assessed as thermal-stimulus induced tail flick latency after 2 hrs; format: functional; summary of the method: as §5
[24] = system: Mus musculus; test: Antinociceptive activity in sc dosed CD1 mouse assessed as thermal-stimulus induced tail flick latency; format: functional; summary of the method: as §5
[25] = system: Mus musculus; test: Antinociceptive activity in CD1 mouse assessed as thermal-stimulus induced tail flick latency at 1 umol/kg, ip after 45 to 60 mins; format: functional, organism-based
[26] = system: Mus musculus; test: Antinociceptive activity in sc dosed CD1 mouse assessed as thermal-stimulus induced tail flick latency after 30 mins; details: 0.5 h
[27] = molecular target: Delta-type opioid receptor (Mus musculus) (UniProt P32300); test: as §6; format: functional, tissue-based; summary of the method: as §3
Delta-type opioid receptor (Mus musculus), sequence (P32300 whole entry): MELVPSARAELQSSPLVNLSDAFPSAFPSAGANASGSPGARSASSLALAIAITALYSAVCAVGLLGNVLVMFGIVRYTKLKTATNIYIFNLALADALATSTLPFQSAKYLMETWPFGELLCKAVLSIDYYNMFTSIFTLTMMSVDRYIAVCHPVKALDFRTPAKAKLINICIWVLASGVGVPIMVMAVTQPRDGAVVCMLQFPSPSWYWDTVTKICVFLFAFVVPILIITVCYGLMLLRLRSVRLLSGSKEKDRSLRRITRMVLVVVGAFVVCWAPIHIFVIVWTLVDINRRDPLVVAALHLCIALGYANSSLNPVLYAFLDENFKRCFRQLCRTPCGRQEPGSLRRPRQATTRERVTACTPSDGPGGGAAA

Mu-type opioid receptor (Rattus norvegicus, UniProt P33535), sequence (P33535 whole entry): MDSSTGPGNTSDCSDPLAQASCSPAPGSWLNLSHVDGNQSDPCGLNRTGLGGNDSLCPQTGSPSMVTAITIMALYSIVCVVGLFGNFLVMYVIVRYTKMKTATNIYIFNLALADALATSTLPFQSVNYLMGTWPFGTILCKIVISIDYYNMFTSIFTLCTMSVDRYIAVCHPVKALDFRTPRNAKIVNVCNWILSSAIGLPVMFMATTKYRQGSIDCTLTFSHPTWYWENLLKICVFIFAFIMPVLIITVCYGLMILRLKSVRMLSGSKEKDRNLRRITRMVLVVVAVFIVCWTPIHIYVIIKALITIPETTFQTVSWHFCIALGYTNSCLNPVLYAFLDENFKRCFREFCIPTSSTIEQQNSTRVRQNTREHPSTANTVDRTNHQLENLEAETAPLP
Kappa-type opioid receptor, sequence (P41144 whole entry): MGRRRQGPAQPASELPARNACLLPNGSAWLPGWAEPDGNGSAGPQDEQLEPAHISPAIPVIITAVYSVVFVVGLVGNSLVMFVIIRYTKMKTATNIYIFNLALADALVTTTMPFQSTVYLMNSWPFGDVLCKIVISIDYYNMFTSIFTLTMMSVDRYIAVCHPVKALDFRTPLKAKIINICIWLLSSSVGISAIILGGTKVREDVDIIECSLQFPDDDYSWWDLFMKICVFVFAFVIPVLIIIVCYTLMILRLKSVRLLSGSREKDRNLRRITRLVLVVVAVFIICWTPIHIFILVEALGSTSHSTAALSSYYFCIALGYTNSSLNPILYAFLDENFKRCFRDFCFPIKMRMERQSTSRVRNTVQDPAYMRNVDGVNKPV
Delta-type opioid receptor (Rattus norvegicus, UniProt P33533), sequence (P33533 whole entry): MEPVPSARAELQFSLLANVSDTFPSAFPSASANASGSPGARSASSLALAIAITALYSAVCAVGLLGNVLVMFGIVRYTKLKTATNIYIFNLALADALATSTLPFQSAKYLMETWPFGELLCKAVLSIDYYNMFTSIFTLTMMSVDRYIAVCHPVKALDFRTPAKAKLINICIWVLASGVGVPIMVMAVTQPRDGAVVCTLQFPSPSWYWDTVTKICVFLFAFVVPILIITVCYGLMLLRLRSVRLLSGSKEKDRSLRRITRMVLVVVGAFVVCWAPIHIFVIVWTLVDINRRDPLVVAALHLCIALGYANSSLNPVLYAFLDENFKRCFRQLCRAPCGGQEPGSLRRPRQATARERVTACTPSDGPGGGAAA
Mu-type opioid receptor (Cavia porcellus, UniProt P97266), sequence (P97266 whole entry): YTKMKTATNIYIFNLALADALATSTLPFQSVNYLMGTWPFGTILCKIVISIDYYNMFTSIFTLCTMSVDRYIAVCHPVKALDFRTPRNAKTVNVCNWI
Delta-type opioid receptor (Mus musculus, UniProt P32300), sequence (P32300 whole entry): as the sequence (P32300 whole entry) above
Mu-type opioid receptor (Cavia porcellus), sequence (P97266 whole entry): as the sequence (P97266 whole entry) above

SMILES	Drug uptake [1]	Activity [2]	IC50 [3]	Ki [4]	Ki [5]	remaining at 2 h [6]	Activity [7]	Kin [8]	Ki [12]	IC50 [13]	Activity [18]	remaining at 2 h [19]	further results
Cc1cc(O)cc(C)c1C[C@H](N)C(=O)N[C@H](CCCNC(N)=O)C(=O)N[C@@H](Cc1ccccc1)C(=O)N[C@@H](CCCCN)C(N)=O	Active	0.027 min⁻¹	0.31 nM	50 nM	0.57 nM	96.2%	Active	14.91 µL/g/min	20.9 nM	1.4 nM	521 %.min	98.3%	Ratio [9]: 29; Activity [10]: Active; Drug uptake [11]: Active; Drug uptake [14]: Active; Activity [15]: Active; ED50 [16]: 0.23 µmol/kg; Activity [17]: Active
CCCC[C@@H](C(N)=O)N1Cc2ccccc2C[C@H](NC(=O)[C@@H](CCCNC(N)=O)NC(=O)[C@@H](N)Cc2c(C)cc(O)cc2C)C1=O	–	–	–	3.18 nM	0.93 nM	–	–	–	11.1 nM	1.16 nM	–	–	IC35 [20]: 0.78 nM
Cc1cc(O)cc(C)c1C[C@H](N)C(=O)N[C@H](CCCNC(=N)N)C(=O)N[C@@H](Cc1ccccc1)C(=O)N[C@@H](CCCCN)C(N)=O	Active	0.058 min⁻¹	–	–	–	103%	Active	9.44 µL/g/min	–	–	750 %.min	94.7%	half-life [21]: 1.8 h; Activity [22]: Dose-dependent effect; Drug uptake [14]: Active; Activity [17]: Active; ED50 [23]: 0.15 µmol/kg
CCCC[C@H](NC(=O)[C@H](Cc1ccccc1)NC(=O)[C@@H](CCCNC(=N)N)NC(=O)[C@@H](N)Cc1c(C)cc(O)cc1C)C(N)=O (H-[Dmt][dR]F[Nle]-NH2)	–	–	–	–	–	–	Active	–	–	–	65 %.min	–	ED50 [24]: > 6 µmol/kg; Activity [17]: Active
CCCC[C@@H](C(N)=O)N(C)C(=O)[C@H](Cc1ccccc1)NC(=O)[C@@H](CCCNC(N)=O)NC(=O)[C@@H](N)Cc1c(C)cc(O)cc1C (H-[Dmt][dCit]F[NMeNle]-NH2)	–	–	0.65 nM	5.03 nM	2.92 nM	–	–	–	> 10 nM	1.5 nM	–	–	–
Cc1cc(O)cc(C)c1C[C@H](N)C(=O)N[C@H](CCCNC(N)=O)C(=O)N[C@H]1Cc2ccccc2CN([C@@H](CCCCN)C(N)=O)C1=O	–	–	49 nM	56.9 nM	2.62 nM	–	–	–	–	1000 nM	–	–	–
CCCC[C@H](NC(=O)[C@H](Cc1ccccc1)NC(=O)[C@@H](CCCNC(N)=O)NC(=O)[C@@H](N)Cc1c(C)cc(O)cc1C)C(N)=O (H-[Dmt][dCit]F[Nle]-NH2)	–	–	0.89 nM	3.98 nM	0.79 nM	–	–	–	98.5 nM	4.7 nM	–	–	–
Cc1cc(O)cc(C)c1C[C@H](N)C(=O)N[C@H](CCCN=C(N)N)C(=O)N[C@H]1Cc2ccccc2CN(CC(N)=O)C1=O	Active	0.096 min⁻¹	–	–	–	99.6%	–	14.89 µL/g/min	–	–	–	107%	Drug uptake [14]: Active
CCCC[C@@H](C(N)=O)N(C)C(=O)[C@H](Cc1ccccc1)NC(=O)[C@@H](CCCN=C(N)N)NC(=O)[C@@H](N)Cc1c(C)cc(O)cc1C	–	–	4.35 nM	16 nM	0.26 nM	–	–	–	14.4 nM	1.5 nM	–	–	–
CCCC[C@H](NC(=O)[C@H](Cc1ccccc1)NC(=O)[C@@H](CCCN=C(N)N)NC(=O)[C@@H](N)Cc1c(C)cc(O)cc1C)C(N)=O (H-[Dmt][dR]F[Nle]-NH2)	Active	-0.039 min⁻¹	2.2 nM	15.2 nM	0.23 nM	104%	–	8.48 µL/g/min	16.2 nM	6.2 nM	–	90.2%	Drug uptake [11]: Active
Cc1cc(O)cc(C)c1C[C@H](N)C(=O)N[C@H](CCCNC(=N)N)C(=O)N[C@@H](Cc1ccccc1)C(=O)N(C)[C@@H](CCCCN)C(N)=O	Active	0.028 min⁻¹	8.3 nM	309 nM	0.26 nM	94%	Active	18.11 µL/g/min	56.1 nM	7 nM	–	112%	Activity [22]: Dose-dependent effect; Activity [25]: Active; ED50 [23]: 0.13 µmol/kg
CN1CC[C@]23c4c5ccc(O)c4O[C@H]2[C@@H](O)C=C[C@H]3[C@H]1C5 [MORPHINE]	–	–	–	–	–	–	–	–	–	–	66 %.min	–	ED50 [26]: 6.6 µmol/kg
Cc1cc(O)cc(C)c1C[C@H](N)C(=O)N[C@H](CCCNC(=N)N)C(=O)N[C@H]1Cc2ccccc2CN(CC(N)=O)C1=O	–	–	–	–	–	–	Active	–	–	–	253 %.min	–	Activity [22]: Dose-dependent effect; Ratio [9]: 14; ED50 [16]: 0.47 µmol/kg
CCCC[C@@H](C(N)=O)N1Cc2ccccc2C[C@H](NC(=O)[C@@H](CCCN=C(N)N)NC(=O)[C@@H](N)Cc2c(C)cc(O)cc2C)C1=O	–	–	1.45 nM	7.46 nM	0.43 nM	–	–	–	1.12 nM	3.1 nM	–	–	–
C[C@@H](NC(=O)[C@@H](N)Cc1ccc(O)cc1)C(=O)N[C@@H](Cc1ccccc1)C(=O)NCC(=O)N[C@@H](Cc1ccc(O)cc1)C(=O)N1CCC[C@H]1C(=O)N[C@@H](CO)C(N)=O [DERMORPHIN]	–	–	–	–	–	–	–	–	–	–	46 %.min	–	–
Cc1cc(O)cc(C)c1C[C@H](N)C(=O)N[C@H](CCCNC(=N)N)C(=O)N[C@H]1Cc2ccccc2CN([C@@H](CCCCN)C(N)=O)C1=O	–	–	76 nM	38.6 nM	0.61 nM	–	–	–	–	–	–	–	IC25 [27]: 64 nM
Cc1cc(O)cc(C)c1C[C@H](N)C(=O)N[C@H](CCCNC(N)=O)C(=O)N[C@@H](Cc1ccccc1)C(=O)N(C)[C@@H](CCCCN)C(N)=O	Active	0.01 min⁻¹	1.01 nM	39.2 nM	0.94 nM	95%	Active	11.35 µL/g/min	11.5 nM	4.4 nM	1412 %.min	104%	Ratio [9]: 41; Activity [10]: Active; Activity [25]: Active; ED50 [16]: 0.16 µmol/kg
